Compound activity deposited in PubChem by several laboratories.
Rows were chosen to be rich in hits. Some 9.5% of all compounds tested hit in one or more screens of this group.
mHtt clearance = compounds clearing mutant huntingtin protein; HeLa Exon1htt(103Q)mCFP, aggregate imaging; zero = plate's median compound well; inhibition, % at 1.5 µM; actives 0.42% (n = 47,000);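 active = inhibition of aggregate fluorescence above about 70%, also judged a hit by eye on the cell image, limit read from the data, passing the limit was not always enough; inconclusive = no rule stated for this call; inactive = not judged a hit on image review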;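 also: cells exposed to compound for three days before fixation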
M1 antagonist = blocks the rat M1 muscarinic receptor response to acetylcholine; B-score at 10 µM; actives 3.4% (n = 64,000); AID 628; P08482; CHO-M1 cells, Fluo-4 calcium, ACh EC80 antagonist mode; stronger effect = lower value;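 active = calcium fluorescence response, raw or row-and-column corrected B-score, differing from the plate sample mean either way at a set confidence level, mostly lower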
Target sequence (P08482 whole entry, looked up): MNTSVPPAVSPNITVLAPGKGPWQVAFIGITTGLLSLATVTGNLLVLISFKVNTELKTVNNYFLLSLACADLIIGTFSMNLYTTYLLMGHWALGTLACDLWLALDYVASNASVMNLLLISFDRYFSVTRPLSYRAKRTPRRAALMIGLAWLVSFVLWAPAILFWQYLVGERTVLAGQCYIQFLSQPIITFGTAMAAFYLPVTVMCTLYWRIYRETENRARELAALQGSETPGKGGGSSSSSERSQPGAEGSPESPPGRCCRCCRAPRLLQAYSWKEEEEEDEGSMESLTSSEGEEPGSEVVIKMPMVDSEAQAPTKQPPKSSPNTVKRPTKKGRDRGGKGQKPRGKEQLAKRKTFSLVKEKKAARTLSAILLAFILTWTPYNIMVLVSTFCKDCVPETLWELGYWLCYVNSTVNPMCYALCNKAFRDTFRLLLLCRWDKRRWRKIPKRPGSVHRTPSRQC
M1 agonist = activates the M1 muscarinic receptor | CHO-M1 cells, Fluo-4 calcium fluorescence, agonist mode; stronger effect = higher value | B-score at 10 µM | actives 3% (n = 64,000) | AID 626;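 active = fluorescence rise, raw or as B-score row- and column-corrected plate score, outside the 99.7% band of its plate's samples, either direction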
D1 mod = allosteric modulators of human D1 dopamine receptor. AID 641. actives 5.9% (n = 58,000). P21728. HEK293 D1, CRE-luciferase, dopamine EC30 potentiation; actives deviate in either direction. B-score at 10 µM;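 active = luminescence count or its row- and column-corrected plate score outside the 99.7% band of the plate's sample wells, on either side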
HEK293 NFkB inh = lowers PMA/ionomycin-induced NF-kB signal in HEK293 cells | HEK-293 NF-kB luciferase reporter, luminescence | inhibition, % at 3 µM | actives 0.21% (n = 62,000);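 active = inhibition above the mean of all tested compounds plus 3 SD, cut at about 40% in these data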;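 also: 0% = stimulated DMSO wells and 100% = 10 µM reference inhibitor 5653914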
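Timing: 1 h pretreatment, 16 h stimulation, 37 °C; system: HEK-293 cells with stable firefly luciferase reporter driven by four HIV NF-kB elements; doses: 3 µM once, 0.30% DMSO; measured by: luciferase luminescence; control set: DMSO and 10 µM reference inhibitor; repeats: single test; reagent: PMA plus ionomycin mix as NF-kB-activating stimulus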
Jurkat viability = cytotoxic compounds reducing Jurkat cell viability; Jurkat E6.1 viability, ATP luminescence, 48 h; inhibition, % at 4 µM; AID 463; actives 1.2% (n = 56,000);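 active = inhibition above the mean inhibition of all tested compounds plus 3 SD, cut at about 28% in these data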
M1 antag confirm = confirmation of rat M1 muscarinic receptor antagonists; shares compounds with M1 antagonist; CHO-M1 cells, Fluo-4 calcium, ACh EC80 antagonism; stronger effect = lower value; calcium response (max-min fluorescence) at 10 µM; actives 43% (n = 1,700); AID 677;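 active = calcium response below the same-plate mean of wells given acetylcholine alone at its 80%-effect dose, minus 3 SD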;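 also: raw fluorescence intensity difference in arbitrary instrument units and not normalized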
mGluR4 antag = mGluR4 (human) activity, M1 antagonist secondary assay; shares compounds with M1 antagonist; CHO-mGluR4 calcium flux, Fluo-4 fluorescence, glutamate EC80; stronger effect = lower value; fluorescence response (max-min) at 10 µM; actives 0.9% (n = 1,700); AID 678;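 active = fluorescence response below the plate's average for near-maximal glutamate wells, less 3 SD of those wells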;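 also: raw unnormalized fluorescence span taken in the window right after glutamate addition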
* hit, by the source's call; ? = inconclusive; nt = no result given.

SMILES	mHtt clearance	M1 antagonist	M1 agonist	D1 mod	HEK293 NFkB inh	Jurkat viability	M1 antag confirm	mGluR4 antag
N=c1c(C(=O)NCc2ccco2)cc2c(=O)n3ccccc3nc2n1Cc1ccccc1	nt	-2.96*	-0.0835	-0.0755	19.7	8.3	589*	206
CCCC(CCC)C(=O)OC1C[C@H]2CC[C@@H](C1)[N+]2(C)C (stereo partly specified)	nt	-15.2*	-0.154	-0.367	nt	nt	30.3*	246
COCCCN1C(=O)C(=O)/C(=C(/O)c2ccccc2)C1c1ccc(N(C)C)cc1 (stereo unspecified)	44.1	-0.0627	-0.0127	-0.871	13.7	-0.9	nt	nt
C=CCNc1nc(Nc2ccc(-c3nc4ccccc4o3)cc2)nc(N2CCOCC2)n1	-360.3	nt	nt	nt	nt	nt	nt	nt
COc1cc(OC)c(NC(=O)CCNS(=O)(=O)c2cc(Br)cnc2N)cc1Cl	9.3	-6.85*	0.243	-0.272	-5.3	-3.6	549	253
CC(C)(C)N1CC2([N+](=O)[O-])CN(C(C)(C)C)CC([N+](=O)[O-])(C1)C2	-22.4	nt	nt	nt	nt	nt	nt	nt
Cc1cccn2c(=O)c3cc(C(=O)NCc4cccnc4)c(=N)n(C(C)C)c3nc12	29.5	-2.53*	-1.24	-1.78	10.6	nt	579	259
COc1cccc(CNc2nc3ccccc3n2CCN2CCCCC2)c1	nt	-4.3*	-2.14	-2.7	-0.8	9.3	608	273
CCCc1nc2oc3c(NCCN(C)C)ncnc3c2c2c1CCCC2	-40.4	-6.35*	1.76	3.23*	22.7	5.7	498	259
CCn1c(SCC(N)=O)nc2c(c1=O)C1(CCCC1)Cc1ccccc1-2	nt	-2.02	0	0.000547	13.4	nt	nt	nt
Cc1ccc(S(=O)(=O)NC2=NCN(C3CCN(Cc4ccccc4)CC3)CN2)cc1	nt	-3.2*	0.586	-0.291	5.4	3.0	449	201
N#Cc1c(N)n(CCNC(=O)c2cccs2)c2nc3ccccc3nc12	nt	-0.439	-0.291	1.47	2.1	2.7	nt	nt
CCCC(=O)Nc1cccc(-c2nc3cc(C)c(C)cc3o2)c1	nt	-0.424	0.0119	0.0955	-39.3	-7.2	nt	nt
Cc1ccc(CSCC(=O)N2CCOCC2)cc1	-23.7	nt	nt	nt	nt	nt	nt	nt
COc1ccc(S(=O)(=O)Nc2nc3ccccc3s2)cc1OC	-39.4	nt	nt	nt	nt	nt	nt	nt
CCOC(=O)c1sc2nc(NC(=O)c3cccs3)sc2c1C	nt	-2.27	-0.498	0.966	-4.2	-3.9	nt	nt
CC(C)n1c(=N)c(C(=O)NCCc2ccccc2)cc2c(=O)n3ccccc3nc21	nt	-4.05*	4.11	-0.737	9.9	17.9	445*	247
CSC1=NCCN1C(=O)c1ccc(S(=O)(=O)N(C)C)cc1	-20.8	0.00192	0.471	0.0211	1.4	2.0	nt	nt
COc1cc2nc(N3CCNCC3)nc(N)c2cc1OC	-18.7	-1.43*	0.58	0.407	20.8	-1.2	663	183
COc1ccc(C(=O)Nc2cc(OC)nc(OC)n2)cc1	23.0	nt	nt	nt	nt	nt	nt	nt
CCC(=O)Nc1ccc(NC(=O)c2cc3ccccc3o2)cc1	-40.2	-0.207	0.068	-0.246	15.4	3.5	nt	nt
O=C(CCNS(=O)(=O)c1cccc2nsnc12)N1CCN(c2ccccn2)CC1	nt	-1.98*	-0.304	nt	7.8	nt	41.9*	242
O=c1c2c3c(sc2nc2n1CCCCC2)CCCCC3	nt	-3.07*	-1.2	2.22	-18.6	0.6	273*	220
CCN1CCN(c2cc(C)c3cc(NC(=O)c4cncc(Br)c4)ccc3n2)CC1	nt	-5.01*	-0.0714	-1.79	13.2	nt	250*	228
COc1cccc(-c2cc(C(F)(F)F)nc(N3CCOCC3)n2)c1	nt	-0.967	0	0.282	0.3	nt	nt	nt
SMILES	mHtt clearance	M1 antagonist	M1 agonist	D1 mod	HEK293 NFkB inh	Jurkat viability	M1 antag confirm	mGluR4 antag
CC1CCCCC1NS(=O)(=O)c1ccc(S(=O)(=O)N2CCCC2)cc1 (stereo unspecified)	-14.4	-1.42	-0.424	0.992	9.0	10.4	nt	nt
Cc1c(Br)cc(C(=O)OC2CCN(C)CC2)c(C)c1C	-2.9	-0.882	-0.319	-2.29	4.1	5.7	nt	nt
CCCC(O)(CCN1CCOCC1)c1ccc(Br)cc1 (stereo unspecified)	-53.4	-3.56*	-0.354	-0.527	-12.4	5.8	283*	243
C=CCc1cccc2cc(C(=O)O)c(=O)oc12	31.2	nt	nt	nt	nt	nt	nt	nt
N#CC1=C2SCN(c3ccccc3)CN2C(=O)CC1c1cccs1 (stereo unspecified)	20.1	-3.65*	-0.108	-0.00602	-5.8	-3.0	531	221
Cc1ccc(C)n1-n1c(C)nc2sc3c(c2c1=O)CCCCC3	?	-5.56*	-0.5	nt	15.1	5.0	325*	247
COc1ccc(OC)c(CNc2nc3ccccc3n2CCN2CCCCC2)c1	-57.1	nt	nt	-1.04	7.4	2.1	nt	nt
COc1ccccc1NC(=O)c1[nH]c(C)c(C(C)=O)c1C	nt	1.07	0.0486	-0.537	3.7	-4.7	nt	nt
Nc1ncc(Br)cc1S(=O)(=O)NCCC(=O)N1CCN(c2ncccn2)CC1	nt	-2.93*	-0.638	0.0116	-7.6	-5.3	550	256
CCN1CCN(c2cc(C)c3cc(NC(=O)c4ccc5c(c4)OCO5)ccc3n2)CC1	nt	-2.64*	-0.0358	-4.97*	13.0	-1.3	502*	214
COc1ccc(C(=O)c2ccc(N3CCOCC3)cc2)c(OC)c1	nt	0.0386	-0.206	nt	nt	nt	nt	nt
O=C(Nc1ccc(N2CCOCC2)c(Cl)c1)c1cccnc1	-58.7	-0.083	-0.987	-0.125	9.7	3.1	nt	nt
O=C(O)c1cc(-c2cccs2)nc2cc3c(cc12)OCCO3	nt	-0.773*	-0.826	nt	-12.6	-0.5	686	220
CCOC(=O)CN1C(=O)C(CC)Oc2ccc(Cl)cc21 (stereo unspecified)	-10.7	-3.62*	-0.0974	-0.432	20.5	nt	672	152
CCC(=O)N1CCc2cc(S(=O)(=O)Nc3ccc4c(c3)OCCO4)ccc21	nt	nt	nt	-0.235	11.7	nt	nt	nt
CCc1c(C)nc(/N=C(/NC(=O)c2ccccc2)Nc2ccccc2OC)[nH]c1=O	nt	-0.0687	-1.09	0.00598	-2.4	-2.7	nt	nt
Cc1ccc(C(=O)OCC(=O)NCc2ccco2)cc1	31.1	nt	nt	nt	nt	nt	nt	nt
